System: A549
Assay: Antiproliferative activity against human A549 cells assessed as inhibition of cell growth incubated for 72 hrs by alamar blue assay
Assay type: functional, cell-based
Conditions: A549, 72 h
How it was run: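 Cells grown in IMDM with 20% FBS and penicillin/streptomycin at 37 °C, 5% CO2. Compound added to plated cells for 72 h. Alamar blue (1 mM solution) then added for 5–6 h, and fluorescence read at 530/590 nm. IC50 derived for single-agent treatment.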

IC50: 100 µM
SMILES: O=C(NO)c1ccc(CN2CC(=O)N(Cc3ccccc3)[C@H](Cc3ccccc3)C2=O)cc1

Reference: ChEMBL document CHEMBL5230083, “Novel 2, 5-diketopiperazine derivatives as potent selective histone deacetylase 6 inhibitors: Rational design, synthesis and antiproliferative activity” (Eur J Med Chem, 2020)
